From paper PMC6373376 (Clinical Pharmacokinetics, 2018)
Read-outs that look alike come from different tables or passages of the source.

What was measured:
[1] = format: in vivo, human; conditions: for Tlag / Tmax: median (range)
[2] = format: in vivo, human; conditions: for T½ / Tlag / AUC(0-t) / AUC(0-inf) / Cmax / Tmax / half-life / Vd/F: Study B part 1, siponimod 0.25 mg single dose; for AUC / AUC(0-t) / AUC(0-inf) / Cmax / Tmax / half-life / Vd/F: human, plasma, oral, 0.25 mg; for AUC: AUC24, Study B part 1, siponimod 0.25 mg single dose; for AUC(0-t): AUClast; for half-life: T½; for Vd/F: VZ/F
[3] = format: in vivo, human
[4] = Study A: safety/tolerability; format: in vivo, human
Procedure, shortened: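 Healthy adults; open-label, two-period, single-sequence design. Period 1: single oral 4 mg test compound on day 1. Period 2: azole CYP2C9 inhibitor 200 mg twice on day 1, then 200 mg once daily days 2–19, with 4 mg test compound on day 3. Washout 14–21 days. Safety covered all AEs and SAEs, physical exams, vital signs, ECG and lab tests, in everyone given at least one dose.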

[5] = Study B: safety/tolerability; format: in vivo, human
Procedure, shortened: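 Healthy subjects genotyped for CYP2C9. Part 1: single oral 0.25 mg test compound to *1/*1 (n = 12), *2/*3 (n = 6) and *3/*3 (n = 6), then 42-day washout. Part 2: poor metabolisers only, 0.25 mg on days 1–2 and 0.5 mg on day 3. Safety covered all AEs and SAEs, cardiac monitoring, haematology, blood chemistry and urinalysis, in all dosed subjects.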

[6] = same dosing regimen, ref unpublished data; cited from earlier work
[7] = cited from earlier work
[8] = cited from earlier work; remark: listed apart in the source
CYP2C9 = conditions: cited from earlier work
CYP3A4 = conditions: cited from earlier work
[9] = cited from earlier work; remark: listed apart in the source
[10] = CYP2C9*1/*1, geometric mean (CV%)
[11] = CYP2C9*2/*3, geometric mean (CV%)
[12] = CYP2C9*3/*3, geometric mean (CV%)
[13] = single-ascending dose 0.1–75 mg

For `CCc1cc(/C(C)=N/OCc2ccc(C3CCCCC3)c(C(F)(F)F)c2)ccc1CN1CC(C(=O)O)C1` [Siponimod], the “Increase in Cmax in the presence of fluconazole” value ([1]; Study A) was 10%, the Tlag ([1]; Study A, siponimod 4 mg + steady-state fluconazole) was 0 (0–0) h and the CL/F ([1]; Study A, siponimod 4 mg alone, geometric mean (CV%)) was 3.6 L/h. The Tlag ([1]; Study A, siponimod 4 mg alone) was 0.25 (0–0.5) h, the Tmax ([1]; Study A, siponimod 4 mg alone) was 4.0 (2.0–8.1) h and the AUC(0-inf) ([1]; human, plasma, oral, 4 mg) was 1120 ng·h/mL. For the same compound, the Cmax ([1]; human, plasma, oral, 4 mg) was 31.2 ng/mL, the Vd/F ([1]; human, plasma, oral, 4 mg) was 210 L and the Tmax ([1]; human, plasma, oral, 4 mg, Tmax, Study A, siponimod 4 mg alone) was about 4 h. For the same compound, the AUC(0-t) ([1]; human, plasma, po, 4 mg) was 1110 ng·h/mL, the T½ [2, 10] was 28.1 (18.5) h and the Tlag ([2]; CYP2C9*1/*1, median (range)) was 0.25 (0.00–0.50) h. For the same compound, the T½ [2, 11] was 50.9 (31.7) h, the Tlag ([2]; CYP2C9*2/*3, median (range)) was 0.25 (0.00–0.50) h and the Tlag ([2]; CYP2C9*3/*3, median (range)) was 0.50 (0.00–0.50) h. The AUC [2, 10] was 31.6 ng·h/mL, the AUC [2, 11] was 44.7 ng·h/mL and the AUC [2, 12] was 42.7 ng·h/mL. It also gave an AUC(0-t) [2, 10] of 68.6 ng·h/mL, an AUC(0-t) [2, 11] of 140 ng·h/mL and an AUC(0-t) [2, 12] of 266 ng·h/mL. For the same compound, the AUC(0-inf) [2, 10] was 70.5 ng·h/mL, the AUC(0-inf) [2, 11] was 144 ng·h/mL and the AUC(0-inf) [2, 12] was 271 ng·h/mL. For the same compound, the Cmax [2, 11] was 2.45 ng/mL, the Cmax [2, 12] was 2.35 ng/mL and the Tmax ([2]; CYP2C9*1/*1, median (range)) was 4 h. For the same compound, the Tmax ([2]; CYP2C9*2/*3, median (range)) was 5 h, the Tmax ([2]; CYP2C9*3/*3, median (range)) was 4 h and the half-life [2, 11] was 51 h. The half-life [2, 12] was 126 h, the Vd/F [2, 10] was 144 L and the Vd/F [2, 11] was 127 L. For the same compound, the Vd/F [2, 12] was 167 L, the “AUC24 on day 3 higher versus the dose titration study data” value ([3]; Study B part 2, CYP2C9*2/*3, comparison with ref 15) was 1.4 fold and the “AUC24 on day 3 higher versus the dose titration study data” value ([3]; Study B part 2, CYP2C9*3/*3, comparison with ref 15) was 1.7 fold. The Tmax ([3]; human, plasma, po, 0.5 mg) was 6 h, the AUC ([3]; human, plasma, po, 0.5 mg, AUC24, Study B part 2, day 3, CYP2C9*2/*3, mean) was 125 ng·h/mL and the AUC ([3]; human, plasma, po, 0.5 mg, AUC24, Study B part 2, day 3, CYP2C9*3/*3, mean) was 148 ng·h/mL. The “Deaths or SAEs” value ([4]; Study A) was “No deaths or SAEs were reported”, the “Subjects who experienced AEs” value ([4]; Study A period 1, siponimod 4 mg alone) was 79% and the “Subjects who experienced AEs” value ([4]; Study A period 2, siponimod + fluconazole) was 73%. For the same compound, the “Deaths or SAEs” value ([5]; Study B) was “No deaths or SAEs were reported”, the “Subjects reporting at least one AE” value ([5]; Study B part 2, 12 subjects) was 25% and the “Headache (most prevalent AE) incidence” value ([5]; Study B, in both parts) was 8.3%. The “Tmax observed in historical data” value [6] was 1.35 h, the “Single-dose maximum tolerated dose (MTD)” value ([7]; healthy subjects, single-ascending dose range study, ref unpublished data) was 25 mg and the “Earliest time measurable in plasma postdose” value ([7]; single-ascending dose 0.1–75 mg, 98 healthy subjects) was 0.25 h. For the same compound, the “Time at which Cmax was reached postdose” value [7, 13] was 3 to 8 h, the “Time at which Cmax was reached, minimum–maximum” value [7, 13] was 0.25 to 24 h and the “T½, mean range” value ([7]; single-ascending dose study, ref unpublished data) was 27 to 57 h. The “Tolerability of multiple doses” value ([8]; doses up to 20 mg daily for 28 days) was “well tolerated”, the “Time to steady-state of plasma siponimod” value ([8]; multiple-ascending dose 0.3–20 mg, 28 days, 48 healthy subjects) was “approximately 6 days” and the “Effective elimination half-life (T½)” value ([8]; multiple-ascending dose 0.3–20 mg, range) was 22 to 38 h. The “Contribution of CYP2C9 to metabolism (formation of M5)” value (CYP2C9) was 79.2%, the “Contribution of the CYP2C9 pathway to total metabolic clearance (fm)” value (CYP2C9; determined in vitro) was 79% and the “Contribution of CYP3A4 to metabolism (formation of M5)” value (CYP3A4) was 18.5%. For the same compound, the “Predicted increase in siponimod AUC in the presence of fluconazole” value ([9]; SimCYP simulation) was “two to three” and the “First-pass effect estimated by SimCYP” value ([9]; ref unpublished data) was ~5 % of the administered dose.
